Reference: ChEMBL document CHEMBL4190389, “Synthesis and activity of di- or trisubstituted N-(phenoxyalkyl)- or N-{2-[2-(phenoxy)ethoxy]ethyl}piperazine derivatives on the central nervous system” (Bioorg Med Chem Lett, 2018)
Blank lines part the entries; values can stand above or below the compound they belong to. Calls of active or inactive are those of the source. No cut-off for these calls is given here.

Tests used:
[1] = biological target: T1, Adrenergic receptor alpha-1 (Rattus norvegicus, UniProt P15823+P23944+P43140); assay: Displacement of [3H]prazosin from rat cerebral cortex adrenergic receptor alpha1 by liquid scintillation counting method
T1 sequence (P15823 whole entry): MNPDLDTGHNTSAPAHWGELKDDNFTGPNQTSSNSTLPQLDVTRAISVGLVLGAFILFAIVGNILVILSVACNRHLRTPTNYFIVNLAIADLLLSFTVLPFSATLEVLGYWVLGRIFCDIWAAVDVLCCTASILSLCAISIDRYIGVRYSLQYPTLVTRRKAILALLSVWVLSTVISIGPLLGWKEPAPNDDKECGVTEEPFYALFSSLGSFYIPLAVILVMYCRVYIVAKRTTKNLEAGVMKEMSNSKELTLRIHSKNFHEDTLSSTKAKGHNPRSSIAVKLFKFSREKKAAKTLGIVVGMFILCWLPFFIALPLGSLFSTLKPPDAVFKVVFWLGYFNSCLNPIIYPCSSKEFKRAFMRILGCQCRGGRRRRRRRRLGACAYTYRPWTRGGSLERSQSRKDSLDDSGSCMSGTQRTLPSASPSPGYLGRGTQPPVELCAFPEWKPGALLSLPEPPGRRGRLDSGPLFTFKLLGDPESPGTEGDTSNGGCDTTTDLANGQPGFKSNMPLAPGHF
T1 sequence (P23944 whole entry): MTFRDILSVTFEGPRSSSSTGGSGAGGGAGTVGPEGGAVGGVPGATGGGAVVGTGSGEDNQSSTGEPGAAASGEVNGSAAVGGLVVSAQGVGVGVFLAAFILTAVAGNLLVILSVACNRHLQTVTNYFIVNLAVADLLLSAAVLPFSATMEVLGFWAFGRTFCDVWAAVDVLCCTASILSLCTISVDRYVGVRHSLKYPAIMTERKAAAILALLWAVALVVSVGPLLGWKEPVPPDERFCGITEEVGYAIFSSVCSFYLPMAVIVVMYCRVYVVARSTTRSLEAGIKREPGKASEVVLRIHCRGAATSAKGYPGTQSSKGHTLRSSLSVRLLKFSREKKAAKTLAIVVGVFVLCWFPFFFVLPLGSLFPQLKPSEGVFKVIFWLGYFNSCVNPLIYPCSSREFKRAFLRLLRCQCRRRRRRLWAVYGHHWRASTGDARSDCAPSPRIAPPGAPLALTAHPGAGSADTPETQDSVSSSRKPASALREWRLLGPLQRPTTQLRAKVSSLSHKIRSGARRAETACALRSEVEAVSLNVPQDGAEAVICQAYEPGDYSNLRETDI
T1 sequence (P43140 whole entry): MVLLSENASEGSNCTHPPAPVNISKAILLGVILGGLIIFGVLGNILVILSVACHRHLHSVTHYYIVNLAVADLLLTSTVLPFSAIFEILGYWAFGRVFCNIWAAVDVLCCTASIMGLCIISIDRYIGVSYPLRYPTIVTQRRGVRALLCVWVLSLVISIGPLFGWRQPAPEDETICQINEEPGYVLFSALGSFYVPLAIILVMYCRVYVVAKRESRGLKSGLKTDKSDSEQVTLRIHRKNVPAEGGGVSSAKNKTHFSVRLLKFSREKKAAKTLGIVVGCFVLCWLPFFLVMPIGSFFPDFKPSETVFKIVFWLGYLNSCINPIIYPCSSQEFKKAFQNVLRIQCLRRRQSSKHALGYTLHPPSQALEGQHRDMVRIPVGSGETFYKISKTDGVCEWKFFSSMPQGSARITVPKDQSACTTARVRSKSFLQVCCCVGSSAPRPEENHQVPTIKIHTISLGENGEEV

[2] = biological target: T2, 5-hydroxytryptamine receptor 1A (Homo sapiens, UniProt P08908); assay: Binding affinity to 5-HT1A receptor (unknown origin)
T2 sequence (P08908 whole entry): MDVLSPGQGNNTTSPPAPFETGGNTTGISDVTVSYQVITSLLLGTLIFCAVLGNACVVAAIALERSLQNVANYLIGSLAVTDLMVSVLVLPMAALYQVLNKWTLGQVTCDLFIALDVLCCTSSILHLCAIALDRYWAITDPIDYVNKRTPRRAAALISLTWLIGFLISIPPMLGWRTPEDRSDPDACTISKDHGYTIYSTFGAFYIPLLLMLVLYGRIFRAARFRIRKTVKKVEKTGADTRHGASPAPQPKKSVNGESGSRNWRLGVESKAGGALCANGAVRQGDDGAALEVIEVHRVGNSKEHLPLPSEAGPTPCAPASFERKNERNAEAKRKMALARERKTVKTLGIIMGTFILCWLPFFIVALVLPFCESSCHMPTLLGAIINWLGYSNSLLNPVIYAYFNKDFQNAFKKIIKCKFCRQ

[3] = biological target: T2, 5-hydroxytryptamine receptor 1A; assay: Displacement of [3H]8-OH-DPAT from recombinant human 5-HT1A receptor expressed in HEK293 cell membranes after 60 mins by liquid scintillation counting method
[4] = biological target: T3, 5-hydroxytryptamine receptor 2A (Homo sapiens, UniProt P28223); assay: biochemical; assay type: cell-based, HEK293
T3 sequence (P28223 whole entry): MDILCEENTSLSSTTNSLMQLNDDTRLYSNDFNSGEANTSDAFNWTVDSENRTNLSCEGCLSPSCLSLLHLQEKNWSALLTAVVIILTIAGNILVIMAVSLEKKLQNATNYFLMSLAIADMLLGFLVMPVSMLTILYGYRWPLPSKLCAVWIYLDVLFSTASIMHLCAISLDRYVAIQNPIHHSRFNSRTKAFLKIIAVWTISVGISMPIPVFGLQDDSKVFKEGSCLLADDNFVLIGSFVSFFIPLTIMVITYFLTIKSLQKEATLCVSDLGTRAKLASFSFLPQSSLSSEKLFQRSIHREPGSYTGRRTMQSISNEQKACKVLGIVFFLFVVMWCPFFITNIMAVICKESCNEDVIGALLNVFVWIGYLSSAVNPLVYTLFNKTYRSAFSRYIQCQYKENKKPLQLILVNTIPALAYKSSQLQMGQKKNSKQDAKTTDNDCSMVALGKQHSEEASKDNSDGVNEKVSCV

[5] = biological target: 5-hydroxytryptamine receptor 6 (Homo sapiens, UniProt P50406); assay: Displacement of [3H]LSD from recombinant human 5-HT6 receptor expressed in CHO cells cell membranes after 60 mins by liquid scintillation counting method
Chain of 5-hydroxytryptamine receptor 6 (P50406 whole entry): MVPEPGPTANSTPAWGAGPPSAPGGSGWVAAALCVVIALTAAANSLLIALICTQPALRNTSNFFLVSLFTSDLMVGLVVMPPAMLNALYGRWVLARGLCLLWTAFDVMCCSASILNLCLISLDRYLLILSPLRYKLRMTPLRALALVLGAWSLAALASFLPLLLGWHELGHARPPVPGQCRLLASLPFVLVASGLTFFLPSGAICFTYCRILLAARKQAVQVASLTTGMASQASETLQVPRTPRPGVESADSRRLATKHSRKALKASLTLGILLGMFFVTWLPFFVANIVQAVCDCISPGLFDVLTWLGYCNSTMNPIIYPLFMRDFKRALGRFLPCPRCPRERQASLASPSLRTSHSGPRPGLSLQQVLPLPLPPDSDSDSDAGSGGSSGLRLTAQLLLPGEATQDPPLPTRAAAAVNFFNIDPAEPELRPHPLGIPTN

[6] = biological target: T4, 5-hydroxytryptamine receptor 7 (Homo sapiens, UniProt P34969); assay: biochemical; assay type: cell-based, CHO
T4 sequence (P34969 whole entry): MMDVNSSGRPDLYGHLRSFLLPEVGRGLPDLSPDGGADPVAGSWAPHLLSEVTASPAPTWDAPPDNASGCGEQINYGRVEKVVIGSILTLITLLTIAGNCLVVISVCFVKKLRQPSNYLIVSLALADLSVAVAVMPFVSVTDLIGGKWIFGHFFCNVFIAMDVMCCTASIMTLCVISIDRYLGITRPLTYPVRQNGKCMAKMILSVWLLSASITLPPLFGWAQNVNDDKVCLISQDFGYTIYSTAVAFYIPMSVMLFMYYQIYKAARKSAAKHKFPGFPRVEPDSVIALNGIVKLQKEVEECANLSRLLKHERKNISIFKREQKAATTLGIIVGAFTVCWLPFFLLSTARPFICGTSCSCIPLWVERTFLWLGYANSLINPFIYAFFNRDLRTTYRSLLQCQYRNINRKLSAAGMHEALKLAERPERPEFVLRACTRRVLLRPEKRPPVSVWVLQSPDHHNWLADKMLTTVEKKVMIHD

[7] = biological target: T5, D(2) dopamine receptor (Homo sapiens, UniProt P14416); assay: Displacement of [3H]methylspiperonee from recombinant human D2 receptor expressed in HEK293 cells cell membranes after 60 mins by liquid scintillation counting method
T5 sequence (P14416 whole entry): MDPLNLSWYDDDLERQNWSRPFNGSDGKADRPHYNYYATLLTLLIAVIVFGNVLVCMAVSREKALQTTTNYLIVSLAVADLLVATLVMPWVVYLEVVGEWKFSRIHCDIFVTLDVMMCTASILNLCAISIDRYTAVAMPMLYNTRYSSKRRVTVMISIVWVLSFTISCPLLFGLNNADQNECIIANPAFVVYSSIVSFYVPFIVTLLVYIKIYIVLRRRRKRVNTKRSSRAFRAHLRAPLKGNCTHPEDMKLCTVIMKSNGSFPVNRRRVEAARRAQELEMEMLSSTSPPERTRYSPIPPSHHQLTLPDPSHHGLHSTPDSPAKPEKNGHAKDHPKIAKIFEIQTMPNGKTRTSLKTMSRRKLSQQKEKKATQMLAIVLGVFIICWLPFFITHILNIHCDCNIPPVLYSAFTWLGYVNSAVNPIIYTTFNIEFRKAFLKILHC

[8] = biological target: T6, Alpha-1A adrenergic receptor (Homo sapiens, UniProt P35348); assay: Displacement of [3H]prazosin from recombinant human alpha1 adrenoceptor expressed in CHO cell membranes after 30 mins by liquid scintillation counting method
T6 sequence (P35348 whole entry): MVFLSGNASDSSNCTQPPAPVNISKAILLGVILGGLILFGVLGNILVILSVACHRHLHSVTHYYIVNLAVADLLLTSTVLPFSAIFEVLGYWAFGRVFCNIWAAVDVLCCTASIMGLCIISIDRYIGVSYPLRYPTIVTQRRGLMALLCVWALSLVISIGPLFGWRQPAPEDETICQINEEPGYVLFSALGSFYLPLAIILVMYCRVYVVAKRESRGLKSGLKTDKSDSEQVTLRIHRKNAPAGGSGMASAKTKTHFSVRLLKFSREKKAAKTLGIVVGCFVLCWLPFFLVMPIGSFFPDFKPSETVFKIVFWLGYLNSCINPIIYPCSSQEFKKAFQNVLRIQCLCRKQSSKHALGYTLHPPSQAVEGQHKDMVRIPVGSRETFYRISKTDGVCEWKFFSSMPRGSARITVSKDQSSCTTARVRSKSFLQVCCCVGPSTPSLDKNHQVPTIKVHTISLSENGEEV

[9] = biological target: T7, 5-hydroxytryptamine receptor 1A (Homo sapiens) (UniProt P08908); assay: Agonist activity at human 5-HT1A receptor expressed in CHO-K1 cells co-expressing Galpha16 assessed as increase in calcium mobilization measured for 30 secs by aequorin-derived luminescence assay relative to serotonin; assay type: functional, cell-based
T7 sequence (whole entry): T2 sequence (P08908 whole entry)

[10] = biological target: T7, 5-hydroxytryptamine receptor 1A (Homo sapiens); assay: Antagonist activity at human 5-HT1A receptor expressed in CHO-K1 cells co-expressing Galpha16 assessed as decrease in serotonin-induced calcium mobilization preincubated for 25 mins followed by serotonin challenge measured for 30 secs by aequorin-derived luminescence assay relative to control; assay type: functional, cell-based
[11] = biological target: T7, 5-hydroxytryptamine receptor 1A (Homo sapiens); assay: (§1) Antagonist activity at human 5-HT1A receptor expressed in CHO-K1 cells co-expressing Galpha16 assessed as decrease in serotonin calcium mobilization preincubated for 25 mins followed by serotonin challenge measured for 30 secs by aequorin-derived luminescence assay; assay type: functional, cell-based
[12] = biological target: T2, 5-hydroxytryptamine receptor 1A; assay: as §1; assay type: functional, cell-based
[13] = biological target: T3, 5-hydroxytryptamine receptor 2A; assay: Antagonist activity at human 5-HT2A receptor expressed in CHO-K1 cells co-expressing Galpha16 assessed as decrease in serotonin calcium mobilization preincubated for 30 mins followed by serotonin challenge measured for 30 secs by aequorin-derived luminescence assay; assay type: functional, cell-based
[14] = biological target: T4, 5-hydroxytryptamine receptor 7; assay: Agonist activity at human 5-HT7 receptor expressed in CHO-K1 cells assessed as increase in serotonin-induced cAMP level after 1 hr by TR-FRET assay relative to serotonin; assay type: functional, cell-based
[15] = biological target: T4, 5-hydroxytryptamine receptor 7; assay: Antagonist activity at human 5-HT7 receptor expressed in CHO-K1 cells assessed as decrease in serotonin-induced cAMP level after 1 hr by TR-FRET assay relative to control; assay type: functional, cell-based
[16] = biological target: T4, 5-hydroxytryptamine receptor 7; assay: Antagonist activity at human 5-HT7 receptor expressed in CHO-K1 cells assessed as decrease in serotonin-induced cAMP level after 1 hr by TR-FRET assay; assay type: functional, cell-based
[17] = biological target: T5, D(2) dopamine receptor; assay: Agonist activity at human D2 receptor expressed in CHO-K1 cells co-expressing Galphaqi5 assessed as increase apomorphine-induced calcium mobilization measured for 30 secs by aequorin-derived luminescence assay relative to apomorphine; assay type: functional, cell-based
[18] = biological target: T5, D(2) dopamine receptor; assay: Agonist activity at human D2 receptor expressed in CHO-K1 cells co-expressing Galphaqi5 assessed as increase in calcium mobilization measured for 30 secs by aequorin-derived luminescence assay; assay type: functional, cell-based
[19] = tested on: Mus musculus; assay: Antidepressant-like activity in Albino Swiss CD-1 mouse assessed as immobility time at 5 mg/kg, ip administered 30 mins prior to test measured for last 4 mins of 6 mins observation by forced swim test (reference value: 153.9 to 201.9 secs); assay type: functional
[20] = tested on: Mus musculus; assay: Antidepressant-like activity in Albino Swiss CD-1 mouse assessed as immobility time at 10 mg/kg, ip administered 30 mins prior to test measured for last 4 mins of 6 mins observation by forced swim test (reference value: 153.9 to 201.9 secs); assay type: functional
[21] = tested on: Mus musculus; assay: Antidepressant-like activity in Albino Swiss CD-1 mouse assessed as immobility time at 20 mg/kg, ip administered 30 mins prior to test measured for last 4 mins of 6 mins observation by forced swim test (reference value: 153.9 to 201.9 secs); assay type: functional
[22] = tested on: Mus musculus; assay: Anxiolytic-like activity in Albino Swiss CD-1 mouse assessed as increase in number of punished crossings at 5 to 10 mg/kg, ip administered for 30 mins prior to test measured for 1 min by four-plate test; assay type: functional, organism-based
Outline: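 Four-plate test in mice, i.p., 30 min before test; vehicle 0.9% NaCl; doses 1.25–10 mg/kg; number of punished crossings counted; mean ± SEM, n = 8–10 mice per group; ANOVA F statistics.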

[23] = tested on: Mus musculus; assay: Toxicity in Albino Swiss CD-1 mouse assessed as effect on locomotory activity at 5 to 10 mg/kg, ip administered for 30 mins prior to test measured for 1 min; assay type: organism-based; conditions: in vivo
Outline: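 Mice dosed i.p. 30 min before test; vehicle groups received 0.9% NaCl. Spontaneous locomotion scored as number of crossings during a 1-min session. Each dose compared with its own vehicle group by Student t-test; mean ± SEM, n = 8–10 mice per group.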

Ki [1]: 127.9 nM
Ki [2]: 213 nM
SMILES: COc1ccccc1N1CCN(CCCNc2cc(=O)n(C)c(=O)n2C)CC1

Ki [3]: 20 nM
Ki [4]: 76 nM
Ki [5]: > 5000 nM
Ki [6]: 90 nM
Ki [7]: 299 nM
Ki [8]: 93 nM
Emax [9]: 11%
Emax [10]: 6%
Kb [11]: 71.5 nM
IC50 [12]: 291 nM
IC50 [13]: 85800 nM
Emax [14]: 11%
Emax [15]: 15%
IC50 [16]: 5790 nM
Kb [16]: 2460 nM
Emax [17]: 48%
EC50 [18]: 757 nM
SMILES: Cc1cc(OCCCN2CCN(c3ccccc3)CC2)ccc1Cl.Cl.Cl
Time [19]: 189.1 s
Time [20]: 188.9 s
Time [21]: 172.1 s
Activity [22]: inactive
Activity [23]: Non-Toxic
